Reference: ChEMBL document CHEMBL1122406, “Bis(bioreductive) alkylating agents: synthesis and biological activity in a nude mouse human carcinoma model” (1983)

Columns and labels:
[1] = test system: EBV-positive nasopharyngeal cell line; assay: EBV-positive nasopharyngeal colony count obtained from the examination of uniform plate surface areas after a dose of 0.1 ug/mL; format: functional, human gammaherpesvirus 4
Outline: (§1)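 Modified clonogenic assay in D98/HR1 cells from 3-4-day-old monolayer cultures. Drug diluted into warm McCoy's 5A medium; quinones first dissolved in dichloromethane, then diluted in 95% ethanol. Cells at 4.0 × 10^5/mL exposed for 1 h at 37 °C, washed twice, then plated in 0.3% agar CMRL 1066 medium over a 0.5% agar base, 6.7 × 10^4 cells/plate. Survival is expressed relative to control.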

[2] = test system: EBV-positive nasopharyngeal cell line; assay: Percent colony reduction in cell growth in EBV-positive nasopharyngeal cell lines after administration of 0.4 ug/mL dose from experiment B; format: functional, human gammaherpesvirus 4
Outline: (§2)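 D98/HR1 cells from 3-4-day monolayer cultures, suspended at 4.0×10^5/mL and exposed to drug for 1 h at 37 °C. Quinones dissolved in dichloromethane, diluted in 95% ethanol, then in warm McCoy's 5A. Cells washed twice, plated in agar over an agar base at 6.7×10^4 cells/plate. Colony survival expressed relative to control, as percent reduction.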

[3] = test system: EBV-positive nasopharyngeal cell line; assay: EBV-positive nasopharyngeal colony count obtained from the examination of uniform plate surface areas after a dose of 0.04 ug/mL from experiment A; format: functional, human gammaherpesvirus 4; outline: as §1
[4] = test system: EBV-positive nasopharyngeal cell line; assay: EBV-positive nasopharyngeal colony count obtained from the examination of uniform plate surface areas after a dose of 0.004 ug/mL from experiment B; format: functional, human gammaherpesvirus 4; outline: as §1
[5] = test system: EBV-positive nasopharyngeal cell line; assay: EBV-positive nasopharyngeal colony count obtained from the examination of uniform plate surface areas after a dose of 0.04 ug/mL from experiment B; format: functional, human gammaherpesvirus 4; outline: as §1
[6] = test system: EBV-positive nasopharyngeal cell line; assay: Percent colony reduction in cell growth in EBV-positive nasopharyngeal cell lines after administration of 0.04 ug/mL dose from experiment B; format: functional, human gammaherpesvirus 4; outline: as §2
[7] = test system: EBV-positive nasopharyngeal cell line; assay: EBV-positive nasopharyngeal colony count obtained from the examination of uniform plate surface areas after a dose of 0.4 ug/mL from experiment B; format: functional, human gammaherpesvirus 4; outline: as §1
[8] = test system: EBV-positive nasopharyngeal cell line; assay: Percent colony reduction in cell growth in EBV-positive nasopharyngeal cell lines after administration of 0.04 ug/mL dose from experiment A; format: functional, human gammaherpesvirus 4; outline: as §2
[9] = test system: EBV-positive nasopharyngeal cell line; assay: Percent colony reduction in cell growth in EBV-positive nasopharyngeal cell lines after administration of 0.004 ug/mL dose from experiment B; format: functional, human gammaherpesvirus 4; outline: as §2
[10] = test system: EBV-positive nasopharyngeal cell line; assay: EBV-positive nasopharyngeal cells (D98/HR1) survived at concentration of 3.0 ug/mL of compound; format: functional, human gammaherpesvirus 4; outline: as §1
[11] = test system: EBV-positive nasopharyngeal cell line; assay: Percent colony reduction in cell growth in EBV-positive nasopharyngeal cell lines (D98/HR1) after administration of 3.0 ug/mL dose; format: functional, human gammaherpesvirus 4; outline: as §2
[12] = test system: EBV-positive nasopharyngeal cell line; assay: Percent colony reduction in cell growth in EBV-positive nasopharyngeal cell lines after administration of 0.067 ug/mL dose
Mus musculus [13] = assay: Base line measurement at a sample size of 4 after first week of 20 mg/kg dose administration in mice; format: functional
Outline: (§3)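 Nude mice pretreated with 0.5 mL rabbit anti-mouse thymocyte serum s.c., inoculated s.c. 7 days later with 1×10^7 D98/HR1 cells in PBS, and given a second serum dose two weeks later. Dosing started at tumors ~2-3 mm diameter, daily for 14 days, then 2 weeks off. Dose per kg from daily individual weights; Klucel vehicle. Group mean tumor volume (mm3) adjusted by analysis of covariance for base line.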

Mus musculus [14] = assay: Base line measurement at a sample size of 4 after fourth week of 20 mg/kg dose administration in mice; format: functional; outline: as §3
Mus musculus [15] = assay: Base line measurement at a sample size of 5 after first week of 5 mg/kg dose administration in mice; format: functional; outline: as §3
Mus musculus [16] = assay: Base line measurement at a sample size of 5 after fourth week of 5 mg/kg dose administration in mice; format: functional; outline: as §3
Mus musculus [17] = assay: Base line measurement at a sample size of 4 after second week of 20 mg/kg dose administration in mice; format: functional; outline: as §3
[18] = test system: EBV-positive nasopharyngeal cell line; assay: EBV-positive nasopharyngeal colony count obtained from the examination of uniform plate surface areas after a dose of 1.34 ug/mL from Experiment B; format: functional, human gammaherpesvirus 4; outline: as §1
Mus musculus [19] = assay: Base line measurement at a sample size of 5 after second week of 5 mg/kg dose administration in mice; format: functional; outline: as §3
[20] = test system: EBV-positive nasopharyngeal cell line; assay: EBV-positive nasopharyngeal colony count obtained from the examination of uniform plate surface areas after a dose of 0.67 ug/mL from Experiment B; format: functional, human gammaherpesvirus 4; outline: as §1
[21] = test system: EBV-positive nasopharyngeal cell line; assay: Percent colony reduction in cell growth in EBV-positive nasopharyngeal cell lines after in vitro exposure at 1.34 ug/mL
[22] = test system: EBV-positive nasopharyngeal cell line; assay: EBV-positive nasopharyngeal colony count obtained from the examination of uniform plate surface areas after a dose of 2.68 ug/mL from Experiment B in mice; format: functional, human gammaherpesvirus 4
[23] = test system: EBV-positive nasopharyngeal cell line; assay: EBV-positive nasopharyngeal colony count obtained from the examination of uniform plate surface areas after a dose of 0.067 ug/mL from Experiment B; format: functional, human gammaherpesvirus 4; outline: as §1
[24] = test system: EBV-positive nasopharyngeal cell line; assay: EBV-positive nasopharyngeal colony count obtained from the examination of uniform plate surface areas after a dose of 0.67 ug/mL; format: functional, human gammaherpesvirus 4; outline: as §1
Mus musculus [25] = assay: Base line measurement at a sample size of 5 after first week of 5 mg/kg dose administration; format: functional; outline: as §3
[26] = test system: EBV-positive nasopharyngeal cell line; assay: EBV-positive nasopharyngeal colony count obtained from the examination of uniform plate surface areas after a dose of 1.34 ug/mL; format: functional, human gammaherpesvirus 4; outline: as §1
[27] = test system: EBV-positive nasopharyngeal cell line; assay: Percent colony reduction in cell growth in EBV-positive nasopharyngeal cell lines after administration of 0.2 ug/mL dose; format: functional, human gammaherpesvirus 4; outline: as §2
Mus musculus [28] = assay: Base line measurement at a sample size of 3 after first week of 20 mg/kg dose administration; format: functional; outline: as §3
Mus musculus [29] = assay: Base line measurement at a sample size of 3 after fourth week of 20 mg/kg dose administration; format: functional; outline: as §3
[30] = test system: EBV-positive nasopharyngeal cell line; assay: Percent colony reduction in cell growth in EBV-positive nasopharyngeal cell lines after administration of 0.67 ug/mL dose; format: functional, human gammaherpesvirus 4; outline: as §2
Mus musculus [31] = assay: Base line measurement at a sample size of 5 after fourth week of 5 mg/kg dose administration; format: functional; outline: as §3
Mus musculus [32] = assay: Base line measurement at a sample size of 3 after second week of 20 mg/kg dose administration; format: functional; outline: as §3
[33] = test system: EBV-positive nasopharyngeal cell line; assay: Percent colony reduction in cell growth in EBV-positive nasopharyngeal cell lines after administration of 1.34 ug/mL dose; format: functional, human gammaherpesvirus 4; outline: as §2
[34] = test system: EBV-positive nasopharyngeal cell line; assay: EBV-positive nasopharyngeal colony count obtained from the examination of uniform plate surface areas after a dose of 2.68 ug/mL; format: functional, human gammaherpesvirus 4; outline: as §1
[35] = test system: EBV-positive nasopharyngeal cell line; assay: EBV-positive nasopharyngeal colony count obtained from the examination of uniform plate surface areas after a dose of 0.2 ug/mL; format: functional, human gammaherpesvirus 4; outline: as §1
[36] = test system: EBV-positive nasopharyngeal cell line; assay: Percent colony reduction in cell growth in EBV-positive nasopharyngeal cell lines after administration of 6.28 ug/mL dose; format: functional, human gammaherpesvirus 4; details: in the assay text read “2.68 ug/mL” for “6.28 ug/mL”; outline: as §2
Mus musculus [37] = assay: Base line measurement at a sample size of 5 after second week of 5 mg/kg dose administration; format: functional; outline: as §3
[38] = test system: EBV-positive nasopharyngeal cell line; assay: Percent colony reduction in cell growth in EBV-positive nasopharyngeal cell lines after administration of 10 ug/mL dose; format: functional, cell-based; details: human gammaherpesvirus 4; outline: as §2
[39] = test system: EBV-positive nasopharyngeal cell line; assay: EBV-positive nasopharyngeal colony count obtained from the examination of uniform plate surface areas after a dose of 10 ug/mL; format: functional, cell-based; details: human gammaherpesvirus 4; outline: as §1
[40] = test system: EBV-positive nasopharyngeal cell line; assay: Percent colony reduction in cell growth in EBV-positive nasopharyngeal cell lines (D98/HR1) after administration of 100 ug/mL dose; format: functional, human gammaherpesvirus 4; outline: as §2
[41] = test system: EBV-positive nasopharyngeal cell line; assay: Percent colony reduction in cell growth in EBV-positive nasopharyngeal cell lines (D98/HR1) after administration of 0.3 ug/mL dose; format: functional, human gammaherpesvirus 4; outline: as §2
[42] = test system: EBV-positive nasopharyngeal cell line; assay: EBV-positive nasopharyngeal cells (D98/HR1) survived at concentration of 0.3 ug/mL of compound; format: functional, human gammaherpesvirus 4; outline: as §1
[43] = test system: EBV-positive nasopharyngeal cell line; assay: EBV-positive nasopharyngeal cells (D98/HR1) survived at concentration of 100 ug/mL of compound; format: functional, human gammaherpesvirus 4; outline: as §1
[44] = test system: EBV-positive nasopharyngeal cell line; assay: EBV-positive nasopharyngeal colony count obtained from the examination of uniform plate surface areas after a dose of 6.0 ug/mL; format: functional, human gammaherpesvirus 4; outline: as §1
[45] = test system: EBV-positive nasopharyngeal cell line; assay: Percent colony reduction in cell growth in EBV-positive nasopharyngeal cell lines after administration of 6.0 ug/mL dose; format: functional, human gammaherpesvirus 4; outline: as §2

O=C1c2c(O)ccc(O)c2C(=O)c2c(NCCNCCO)ccc(NCCNCCO)c21 [MITOXANTRONE]
Survival [1]: 0.33

COc1cccc2c1C(=O)c1c(O)c3c(c(O)c1C2=O)C[C@@](O)(C(=O)CO)C[C@@H]3O[C@H]1C[C@H](N)[C@H](O)[C@H](C)O1 [DOXORUBICIN]
Reduction [2]: >99% | Survival [3]: 0.37 | Survival [4]: 0.69 | Survival [5]: 0.18 | Reduction [6]: 82% | Survival [7]: <0.1 | Reduction [8]: 63% | Reduction [9]: 31%

COc1cc([C@@H]2c3cc4c(cc3[C@@H](O[C@@H]3O[C@@H]5CO[C@@H](C)O[C@H]5[C@H](O)[C@H]3O)[C@H]3COC(=O)[C@H]23)OCO4)cc(OC)c1O [ETOPOSIDE]
Survival [10]: 0.3 | Reduction [11]: 70%

CC(=O)OCC1=CC(=O)C=C(CCC2=CC(=O)C=C(COC(C)=O)C2=O)C1=O
Reduction [12]: 30% | Baseline (Mus musculus [13]): 34.53 | Baseline (Mus musculus [14]): 360.23 | Baseline (Mus musculus [15]): 69.66 | Baseline (Mus musculus [16]): 358.79 | Baseline (Mus musculus [17]): 94.83 | Survival [18]: 1.19 | Baseline (Mus musculus [19]): 162.76 | Survival [20]: 1.34 | Reduction [21]: -19% | Survival [22]: 1.35 | Survival [23]: 0.7

O=C1C=C(CBr)C(=O)C(CCC2=CC(=O)C=C(CBr)C2=O)=C1
Survival [24]: 0.81 | Baseline (Mus musculus [25]): 22.32 | Survival [26]: 0.77 | Reduction [27]: 0% | Baseline (Mus musculus [28]): 12.54 | Baseline (Mus musculus [29]): 29.69 | Reduction [30]: 19% | Baseline (Mus musculus [31]): 137.03 | Baseline (Mus musculus [32]): 17.52 | Reduction [33]: 23% | Survival [34]: 0.91 | Survival [35]: 1 | Reduction [36]: 9% | Baseline (Mus musculus [37]): 43.2

CISPLATIN
Reduction [38]: 97% | Reduction ([27]; human gammaherpesvirus 4): 60% | Survival [39]: 0.03 | Survival ([35]; human gammaherpesvirus 4): 0.4

CN(Cc1cnc2nc(N)nc(N)c2n1)c1ccc(C(=O)N[C@@H](CCC(=O)O)C(=O)O)cc1 [METHOTREXATE]
Reduction [40]: >99% | Reduction [41]: 60% | Survival [42]: 0.4 | Survival [43]: <0.01

CC[C@]1(O)C[C@@H]2CN(CCc3c([nH]c4ccccc34)[C@@](C(=O)OC)(c3cc4c(cc3OC)N(C)[C@H]3[C@@](O)(C(=O)OC)[C@H](OC(C)=O)[C@]5(CC)C=CCN6CC[C@]43[C@@H]65)C2)C1 [VINBLASTINE]
Survival [44]: <0.01 | Reduction [45]: >99%
